What was measured:
Liver microsome [1] = experiment: Covalent binding in human liver microsomes measured per mg of protein using radiolabelled compound at 10 uM after 1 hr incubation by liquid scintillation counting
Liver microsome [2] = experiment: Metabolic activation in human liver microsomes assessed as [3H]GSH adduct formation rate measured per mg of protein at 100 uM by [3H]GSH trapping assay
CYP2C9 [3] = target: T1, CYP2C9 (Homo sapiens, UniProt P11712); experiment: Time dependent inhibition of CYP2C9 (unknown origin) at 10 uM by LC/MS system; format: ADME
T1 sequence (P11712 whole entry): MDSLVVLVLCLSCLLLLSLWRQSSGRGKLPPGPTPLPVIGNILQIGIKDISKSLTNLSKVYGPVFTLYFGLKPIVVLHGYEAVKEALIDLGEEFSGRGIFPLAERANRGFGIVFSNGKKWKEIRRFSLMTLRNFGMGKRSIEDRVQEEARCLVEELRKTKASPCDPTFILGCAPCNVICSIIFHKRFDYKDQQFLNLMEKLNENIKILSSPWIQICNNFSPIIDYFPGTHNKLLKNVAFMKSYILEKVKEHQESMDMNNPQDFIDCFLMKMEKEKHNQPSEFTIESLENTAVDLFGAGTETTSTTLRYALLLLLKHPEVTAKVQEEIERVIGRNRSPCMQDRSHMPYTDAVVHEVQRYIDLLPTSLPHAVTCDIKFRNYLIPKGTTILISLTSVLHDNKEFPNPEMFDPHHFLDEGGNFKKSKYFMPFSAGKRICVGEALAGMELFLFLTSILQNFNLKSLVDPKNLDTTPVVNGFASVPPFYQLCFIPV
In short: (§1)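 Human liver microsomes at 1.0 mg/mL were preincubated 0 or 30 min with compound and NADPH-generating system in 0.1 M sodium phosphate, then diluted ten-fold into incubation containing 200 μM tolbutamide (final) for 10 min to probe CYP2C9. Percent of matched no-inhibitor control was determined at each time. Inactivation = 100 × [1 − ratio of 30-min to 0-min values]; 10% threshold.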

[4] = Intrinsic clearance for reactive metabolites formation per mg of protein based on cytochrome P450 (unknown origin) inactivation rate by TDI assay; conditions: human
[5] = Intrinsic clearance for reactive metabolites formation assessed as summation of [3H]GSH adduct formation rate-based reactive metabolites formation and cytochrome P450 (unknown origin) inactivation rate-based reactive metabolites formation; conditions: human
Liver microsome [6] = conditions: human, microsomes, 100 µM
CYP1A2 = target: T2, CYP1A2 (Homo sapiens, UniProt P05177); experiment: in vitro
T2 sequence (P05177 whole entry): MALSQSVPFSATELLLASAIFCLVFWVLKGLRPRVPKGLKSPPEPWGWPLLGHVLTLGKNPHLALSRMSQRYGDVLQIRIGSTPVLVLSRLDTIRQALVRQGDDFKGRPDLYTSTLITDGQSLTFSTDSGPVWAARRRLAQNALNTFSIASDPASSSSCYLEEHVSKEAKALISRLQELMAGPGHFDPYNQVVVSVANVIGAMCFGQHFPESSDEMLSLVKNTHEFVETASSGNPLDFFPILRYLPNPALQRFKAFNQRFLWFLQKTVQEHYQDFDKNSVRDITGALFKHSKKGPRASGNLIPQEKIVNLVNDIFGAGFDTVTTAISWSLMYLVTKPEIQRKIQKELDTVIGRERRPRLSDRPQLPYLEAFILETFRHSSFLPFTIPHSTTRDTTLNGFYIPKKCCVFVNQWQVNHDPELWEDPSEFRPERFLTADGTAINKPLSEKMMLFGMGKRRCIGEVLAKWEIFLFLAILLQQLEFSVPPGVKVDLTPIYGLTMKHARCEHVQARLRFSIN

CYP2B6 [7] = target: T3, CYP2B6 (Homo sapiens, UniProt P20813); experiment: in vitro
T3 sequence (P20813 whole entry): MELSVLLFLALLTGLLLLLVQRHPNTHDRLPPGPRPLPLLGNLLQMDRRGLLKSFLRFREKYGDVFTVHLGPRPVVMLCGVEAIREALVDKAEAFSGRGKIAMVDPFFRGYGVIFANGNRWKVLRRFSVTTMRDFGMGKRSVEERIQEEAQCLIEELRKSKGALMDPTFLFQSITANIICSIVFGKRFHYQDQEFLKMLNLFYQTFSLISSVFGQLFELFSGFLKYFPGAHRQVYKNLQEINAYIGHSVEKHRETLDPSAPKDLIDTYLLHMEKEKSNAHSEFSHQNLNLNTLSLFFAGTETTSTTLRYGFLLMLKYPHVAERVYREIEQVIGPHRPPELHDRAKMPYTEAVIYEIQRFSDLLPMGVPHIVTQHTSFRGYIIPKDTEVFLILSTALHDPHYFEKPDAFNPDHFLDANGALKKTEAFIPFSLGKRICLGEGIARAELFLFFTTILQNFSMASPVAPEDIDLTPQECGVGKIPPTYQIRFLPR

CYP2C19 = CYP2C19 (Homo sapiens, UniProt P33261); experiment: in vitro
CYP2C19, sequence (P33261 whole entry): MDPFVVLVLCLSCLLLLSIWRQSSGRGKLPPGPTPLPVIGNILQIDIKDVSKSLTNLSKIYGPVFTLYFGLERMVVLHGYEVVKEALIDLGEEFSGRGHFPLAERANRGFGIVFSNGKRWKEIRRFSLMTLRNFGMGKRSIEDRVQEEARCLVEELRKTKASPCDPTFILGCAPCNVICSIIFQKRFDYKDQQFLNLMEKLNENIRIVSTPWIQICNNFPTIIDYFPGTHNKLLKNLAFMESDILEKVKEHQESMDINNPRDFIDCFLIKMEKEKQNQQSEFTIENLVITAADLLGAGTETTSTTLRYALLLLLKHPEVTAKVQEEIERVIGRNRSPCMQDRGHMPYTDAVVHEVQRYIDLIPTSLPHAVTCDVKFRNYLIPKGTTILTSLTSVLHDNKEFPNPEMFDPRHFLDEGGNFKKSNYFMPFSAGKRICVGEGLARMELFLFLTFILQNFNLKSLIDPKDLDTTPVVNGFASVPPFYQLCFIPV

CYP2D6 [8] = target: T4, CYP2D6 (Homo sapiens, UniProt P10635); experiment: in vitro
T4 sequence (P10635 whole entry): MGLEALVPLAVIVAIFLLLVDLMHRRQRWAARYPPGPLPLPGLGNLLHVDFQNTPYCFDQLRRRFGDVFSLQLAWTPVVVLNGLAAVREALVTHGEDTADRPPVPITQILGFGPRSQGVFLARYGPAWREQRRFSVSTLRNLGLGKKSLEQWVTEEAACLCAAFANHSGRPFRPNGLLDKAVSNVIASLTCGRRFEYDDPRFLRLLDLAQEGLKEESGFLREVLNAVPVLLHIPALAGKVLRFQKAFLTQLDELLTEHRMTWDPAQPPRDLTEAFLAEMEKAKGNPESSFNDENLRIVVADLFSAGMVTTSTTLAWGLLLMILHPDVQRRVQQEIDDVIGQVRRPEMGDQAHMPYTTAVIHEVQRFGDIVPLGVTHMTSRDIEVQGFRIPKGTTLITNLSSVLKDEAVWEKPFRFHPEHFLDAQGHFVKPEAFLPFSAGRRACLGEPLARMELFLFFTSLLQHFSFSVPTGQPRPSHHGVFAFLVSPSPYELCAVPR

CYP3A4 [9] = target: T5, CYP3A4 (Homo sapiens, UniProt P08684); experiment: in vitro
T5 sequence (P08684 whole entry): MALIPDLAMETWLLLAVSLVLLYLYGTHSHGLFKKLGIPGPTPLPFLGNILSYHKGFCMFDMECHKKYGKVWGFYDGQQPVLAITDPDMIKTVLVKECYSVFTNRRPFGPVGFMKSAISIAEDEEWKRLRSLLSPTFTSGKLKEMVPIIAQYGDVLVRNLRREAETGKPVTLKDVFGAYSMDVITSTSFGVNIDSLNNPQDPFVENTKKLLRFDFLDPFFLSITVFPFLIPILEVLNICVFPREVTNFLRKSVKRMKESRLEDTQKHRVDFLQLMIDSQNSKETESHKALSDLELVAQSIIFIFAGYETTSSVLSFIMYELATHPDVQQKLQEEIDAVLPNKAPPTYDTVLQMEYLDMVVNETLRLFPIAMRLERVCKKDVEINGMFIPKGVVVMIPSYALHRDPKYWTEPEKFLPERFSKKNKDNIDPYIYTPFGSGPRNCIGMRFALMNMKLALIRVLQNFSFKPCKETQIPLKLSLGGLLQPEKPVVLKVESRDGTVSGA

CYP2C8 = target: T6, CYP2C8 (Homo sapiens, UniProt P10632); experiment: in vitro
T6 sequence (P10632 whole entry): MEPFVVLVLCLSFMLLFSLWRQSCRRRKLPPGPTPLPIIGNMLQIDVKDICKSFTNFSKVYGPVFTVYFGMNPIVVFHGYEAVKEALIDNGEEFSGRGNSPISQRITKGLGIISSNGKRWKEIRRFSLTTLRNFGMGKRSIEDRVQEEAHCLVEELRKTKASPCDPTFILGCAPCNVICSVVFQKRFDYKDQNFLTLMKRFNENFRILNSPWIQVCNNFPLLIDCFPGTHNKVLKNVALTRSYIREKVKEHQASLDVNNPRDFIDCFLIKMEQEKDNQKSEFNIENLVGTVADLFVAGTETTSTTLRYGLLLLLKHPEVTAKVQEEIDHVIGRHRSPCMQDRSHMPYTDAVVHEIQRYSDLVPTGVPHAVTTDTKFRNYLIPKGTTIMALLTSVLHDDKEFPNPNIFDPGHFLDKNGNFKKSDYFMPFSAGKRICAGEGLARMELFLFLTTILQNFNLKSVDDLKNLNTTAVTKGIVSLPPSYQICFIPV

CYP2B6 [10] = target: T3, CYP2B6; experiment: Time dependent inhibition of CYP2B6 (unknown origin) at 3 uM by LC/MS system; format: ADME
CYP3A4 [11] = target: T5, CYP3A4; experiment: Time dependent inhibition of CYP3A4 (unknown origin) at 10 uM by LC/MS system; format: ADME
In short: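 CYP3A4: human liver microsomes at 0.5 mg/mL in preincubation, 0.1 M sodium phosphate, NADPH-generating system, 0 or 30 min. Ten-fold dilution into incubation with 2.5 μM midazolam (final), 10 min. Each value is relative to the matched control without inhibitor. % enzyme inactivation = 100 × [1 − %control(30 min)/%control(0 min)]; 10% threshold.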

CYP2C9 [12] = target: T1, CYP2C9; experiment: Time dependent inhibition of CYP2C9 (unknown origin) at 30 uM by LC/MS system; format: ADME; in short: as §1
CYP2D6 [13] = target: T4, CYP2D6; experiment: Time dependent inhibition of CYP2D6 (unknown origin) at 30 uM by LC/MS system; format: ADME
In short: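 Preincubation with HLMs at 1.0 mg/mL in 0.1 M sodium phosphate plus NADPH-generating system for 0 or 30 min, then tenfold dilution into incubation containing 30 μM dextromethorphan for 10 min; chromatographic read-out. Activity relative to controls without inhibitor; inactivation = 100×[1 − %control(30 min)/%control(0 min)], threshold 10%. Initial 100 μM lowered where reversible inhibition was strong.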

CYP2B6 [14] = target: T3, CYP2B6; experiment: Time dependent inhibition of CYP2B6 (unknown origin) at 30 uM by LC/MS system; format: ADME
In short: (§2)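 CYP2B6 in human liver microsomes (1.0 mg/mL in preincubation), 0.1 M sodium phosphate, NADPH-generating system. Preincubation 0 or 30 min, then ten-fold dilution into incubation solution containing 50 μM bupropion (final) for 10 min. Activity is expressed as percent of the matched no-inhibitor control. % inactivation = 100 × [1 − control(30 min)/control(0 min)]; threshold 10%.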

CYP2B6 [15] = target: T3, CYP2B6; experiment: Time dependent inhibition of CYP2B6 (unknown origin) at 0.3 uM by LC/MS system; format: ADME; in short: as §2
CYP2C9 [16] = target: T1, CYP2C9; experiment: in vitro

PB (Liver microsome [1])	Drug metabolism (Liver microsome [2])	inhibition at 10 µM (CYP2C9 [3])	clearance [4]	clearance [5]	CLH (Liver microsome [6])	inhibition at 100 µM (CYP1A2)	inhibition at 100 µM (CYP2B6 [7])	inhibition at 100 µM (CYP2C19; microsomes)	inhibition at 100 µM (CYP2D6 [8])	inhibition at 100 µM (CYP2C8)	inhibition at 30 µM (CYP2B6 [14])	inhibition at 0.3 µM (CYP2B6 [15])	inhibition at 100 µM (CYP2C9 [16])	SMILES	inhibition at 100 µM (CYP3A4 [9])	inhibition at 3 µM (CYP2B6 [10])	inhibition at 10 µM (CYP3A4 [11])	inhibition at 30 µM (CYP2C9 [12])	inhibition at 30 µM (CYP2D6 [13])	inhibition at 100 µM (CYP2C19; human liver microsomes)
436.7 pmol	4.2 pmol/min	28%	0.069 µL/min/mg	0.111 µL/min/mg	0.042 µL/min/mg	< 10%	< 10%	35%	< 10%	< 10%				O=C(O)COc1ccc(C(=O)c2cccs2)c(Cl)c1Cl	< 10%					
13 pmol	metabolite_not_detected					< 10%		< 10%		< 10%	< 10%			Cc1ccc(-c2cc(C(F)(F)F)nn2-c2ccc(S(N)(=O)=O)cc2)cc1 [CELECOXIB]			< 10%	< 10%	< 10%	
417.4 pmol	23.6 pmol/min		0.848 µL/min/mg	1.08 µL/min/mg	0.236 µL/min/mg	< 10%		10%	< 10%	< 10%		44%	< 10%	COC(=O)[C@H](c1ccccc1Cl)N1CCc2sccc2C1 [CLOPIDOGREL]						

SMILES	PB (Liver microsome [1])	Drug metabolism (Liver microsome [2])	inhibition at 10 µM (CYP2C9 [3])	clearance [4]	clearance [5]	CLH (Liver microsome [6])	inhibition at 100 µM (CYP1A2)	inhibition at 100 µM (CYP2B6 [7])	inhibition at 100 µM (CYP2C19; microsomes)	inhibition at 100 µM (CYP2D6 [8])	inhibition at 100 µM (CYP2C8)	inhibition at 30 µM (CYP2B6 [14])	inhibition at 0.3 µM (CYP2B6 [15])	inhibition at 100 µM (CYP2C9 [16])	inhibition at 100 µM (CYP3A4 [9])	inhibition at 3 µM (CYP2B6 [10])	inhibition at 10 µM (CYP3A4 [11])	inhibition at 30 µM (CYP2C9 [12])	inhibition at 30 µM (CYP2D6 [13])	inhibition at 100 µM (CYP2C19; human liver microsomes)
CCOC(=O)C1=C(COCCN)NC(C)=C(C(=O)OC)C1c1ccccc1Cl (stereo not drawn) [AMLODIPINE]	7.1 pmol	metabolite_not_detected					< 10%			< 10%	< 10%				42%	< 10%	< 10%	< 10%	< 10%	< 10%

Reference: ChEMBL document CHEMBL3526118, “Combination of GSH trapping and time-dependent inhibition assays as a predictive method of drugs generating highly reactive metabolites” (Drug Metab Dispos, 2011)
